The test system of data set [1] is HeLa. Nature of the data set: Inhibition of HIV1 gp120 binding to CD4 assessed as inhibition of CD4 expressing human HeLa cells by MAGI assay. In kind it is cell-based. The settings on record: Human immunodeficiency virus 1. Summed up: (§1)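 MAGI assay: HeLa-CD4+ beta-gal cells seeded at 15 × 10³ per well, infected with HIV-1 HXB2 with or without inhibitor in the presence of DEAE-dextran. Two days after infection, cells fixed in 1% formaldehyde/0.2% glutaraldehyde in PBS. Stained with ferro/ferricyanide (4 mM each), 2 mM MgCl₂ and 0.4 mg/mL X-Gal. Blue cells counted by light microscopy.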

Data set [2] in a line: Tmax in Wistar rat at 1 mg/kg, iv. In kind it is ADME, organism-based. Details: dose 1 mg/kg, route intravenous. The settings on record: in vivo. Summed up:
(§2)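 Conscious male Wistar rats (275 ± 20 g, n = 5 per route) with jugular vein cannula implanted 24 h before dosing. Given 1 mg/kg IV bolus or 10 mg/kg by oral gavage, dissolved in water. Heparinized blood sampled at several times up to 24 h. Plasma separated by centrifugation (4000 g, 5 min, 4 °C), stored at −70 °C. Parameters from noncompartmental analysis.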

The nature of data set [3]: Cmax in Wistar rat at 10 mg/kg, po. The settings on record: in vivo. Also on record: dose 10 mg/kg, route oral. The data set is classed as ADME, organism-based. In short, it runs like this:
as §2

The nature of data set [4]: Oral bioavailability in Wistar rat at 10 mg/kg. In kind it is ADME, organism-based. The conditions noted are these: in vivo. Summed up:
as §2

Data set [5] has as its system Rattus norvegicus. In words: AUC in Wistar rat at 10 mg/kg, po. In kind it is ADME, organism-based, Plasma. The settings on record: in vivo. Details: dose 10 mg/kg, route oral. In short, it runs like this: as §2
Data set [6] in a line: Cmax in Wistar rat at 1 mg/kg, iv. The settings on record: in vivo. The data set is classed as ADME, organism-based. Also on record: dose 1 mg/kg, route intravenous. Summed up: as §2
Data set [7] has as its system Rattus norvegicus. In words: Volume of distribution at steady state in Wistar rat at 10 mg/kg, po. In kind it is ADME, organism-based. Also on record: dose 10 mg/kg, route oral. The settings on record: in vivo. In short, it runs like this:
as §2

The nature of data set [8]: Half life in Wistar rat at 10 mg/kg, po. In kind it is ADME, organism-based. The conditions noted are these: in vivo. Also on record: dose 10 mg/kg, route oral. In short, it runs like this:
as §2

In data set [9] the test system is Human immunodeficiency virus 1. In words: Antiviral activity against HIV1 assessed as reduction in infection. In kind it is functional. Summed up:
as §1

Data set [10] in a line: Tmax in Wistar rat at 10 mg/kg, po. Details: dose 10 mg/kg, route oral. The data set is classed as ADME, organism-based. The settings on record: in vivo. Summed up:
as §2

The values that follow come from ChEMBL document CHEMBL1250460, “Rational conversion of noncontinuous active region in proteins into a small orally bioavailable macrocyclic drug-like molecule: the HIV-1 CD4:gp120 paradigm” (Bioorg Med Chem, 2010).

The source made the active and inactive calls.

For the compound `N=C(N)NCCCC1NC(=O)CCCCCC(=O)NC(Cc2ccc(O)cc2)CN(CC(N)=O)C1=O` (stereo unspecified), in data set [1], the inhibition result was “inactive”.
`N=C(N)NCCCC1NC(=O)CCCCCC(=O)NC(Cc2ccccc2)CN(CC(N)=O)C1=O` (stereo unspecified): the time of peak concentration (Tmax) (commonly the time from dosing to the highest level) in data set [2] is 5 min; in data set [10], 18 min. Moreover, the results for the maximum concentration (Cmax) in data set [3] and in data set [6] were 866 ng/mL and 102 ng/mL, respectively. The bioavailability – broadly, dose-corrected exposure relative to a reference, in per cent – in data set [4] was 10%. Further, the area under the curve (AUC) – broadly, concentration integrated over time – in data set [5] amounted to 21770 ng·min/mL. For the same compound, in data set [7], the Vdss worked out at 0.6 L/kg. Besides, the half-life – broadly, the time needed for the level to fall by half in the phase considered – in data set [8] was 73 min. Moreover, the “inhibition (INH)” value in data set [9] turned out to be 80%. The inhibition result in [1] is “Active”.
